# Where “and” joins values, the source holds several entries; their conditions need not be identical. Equal values may be shown once.
# Tested on: Fibroblast
# Experiment: Multiplex assay against human fibroblast
# Type: toxicity, cell-based
# Summary of the method: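 Values for tubulin, mitochondrial-mass and membrane-permeability phenotypes are per cents of cells with healthy nuclei. These cells were identified by CellPathfinder machine-learning gating of live cells that had been stained at seeding with Hoechst33342, BioTracker Green Microtubule Cytoskeleton Dye, MitoTracker Red and Annexin V Alexa Fluor 680 and imaged on a CQ1 microscope at 37°C and 5% CO2 after compound addition. The gating first set Hoechst high-intensity objects apart from normal cells, then split normal cells into healthy, pyknosed or fragmented nuclei, and pyknosed cells into mitotic or apoptotic.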
# [1] = 12 h, 1 µM, compound concentration 1 uM, replicate 1
# [2] = 12 h, 1 µM, compound concentration 1 uM, replicate 2
# [3] = 12 h, 10 µM, compound concentration 10 uM, replicate 1
# [4] = 12 h, 10 µM, compound concentration 10 uM, replicate 2
# [5] = 24 h, 1 µM, compound concentration 1 uM, replicate 1
# [6] = 24 h, 1 µM, compound concentration 1 uM, replicate 2
# [7] = 24 h, 10 µM, compound concentration 10 uM, replicate 1
# [8] = 24 h, 10 µM, compound concentration 10 uM, replicate 2
# [9] = 48 h, 10 µM, compound concentration 10 uM, replicate 1
# [10] = 48 h, 10 µM, compound concentration 10 uM, replicate 2
compound,measurement,setting,value
COc1cc2nccc(Oc3ccc(NC(=O)Nc4cc(C)on4)c(Cl)c3)c2cc1OC.O,Population Apoptotic (%),[1],66% and 58%
same,Population Fragmented Nuclei (%),[1],38% and 29%
same,Population Healthy Nuclei (%),[1],45% and 54%
same,Population Hoechst High Intensity Objects (%),[1],11% and 12%
same,Population Membrane Permeable-Phenotype (%),[1],10% and 8%
same,Population Mitochondria Different-Phenotype (%),[1],10%
same,Population Mitotic Cells (%),[1],33% and 41%
same,Population Normal (%),[1],88% and 87%
same,Population Pyknosed Nuclei (%),[1],16%
same,Population Tubulin-Different-Phenotype (%),[1],13%
same,Total Cell Count,[1],229 and 203
same,Population Apoptotic (%),[2],40% and 50%
same,Population Fragmented Nuclei (%),[2],63% and 48%
same,Population Healthy Nuclei (%),[2],28% and 18%
same,Population Hoechst High Intensity Objects (%),[2],33% and 40%
same,Population Membrane Permeable-Phenotype (%),[2],27% and 28%
same,Population Mitotic Cells (%),[2],60% and 50%
same,Population Normal (%),[2],66% and 59%
same,Population Tubulin-Different-Phenotype (%),[2],38% and 57%
same,Total Cell Count,[2],95 and 62
same,Population Apoptotic (%),[3],47%
same,Population Fragmented Nuclei (%),[3],30%
same,Population Healthy Nuclei (%),[3],31%
same,Population Hoechst High Intensity Objects (%),[3],13%
same,Population Membrane Permeable-Phenotype (%),[3],17%
same,Population Mitochondria Different-Phenotype (%),[3],31%
same,Population Mitotic Cells (%),[3],52%
same,Population Normal (%),[3],86%
same,Population Pyknosed Nuclei (%),[3],37%
same,Population Tubulin-Different-Phenotype (%),[3],77%
same,Total Cell Count,[3],163
same,Population Apoptotic (%),[4],71%
same,Population Fragmented Nuclei (%),[4],11%
same,Population Healthy Nuclei (%),[4],75%
same,Population Hoechst High Intensity Objects (%),[4],3%
same,Population Membrane Permeable-Phenotype (%),[4],36%
same,Population Mitochondria Different-Phenotype (%),[4],97%
same,Population Mitotic Cells (%),[4],28%
same,Population Normal (%),[4],96%
same,Population Pyknosed Nuclei (%),[4],12%
same,Population Tubulin-Different-Phenotype (%),[4],97%
same,Total Cell Count,[4],58
same,Population Apoptotic (%),[5],76% and 68%
same,Population Fragmented Nuclei (%),[5],41% and 26%
same,Population Healthy Nuclei (%),[5],39% and 59%
same,Population Hoechst High Intensity Objects (%),[5],15% and 11%
same,Population Membrane Permeable-Phenotype (%),[5],3% and 0%
same,Population Mitochondria Different-Phenotype (%),[5],42%
same,Population Mitotic Cells (%),[5],23% and 32%
same,Population Normal (%),[5],84% and 88%
same,Population Pyknosed Nuclei (%),[5],19% and 14%
same,Total Cell Count,[5],231 and 198
same,Population Apoptotic (%),[6],25%
same,Population Fragmented Nuclei (%),[6],58% and 53%
same,Population Healthy Nuclei (%),[6],34% and 19%
same,Population Hoechst High Intensity Objects (%),[6],35% and 29%
same,Population Membrane Permeable-Phenotype (%),[6],10% and 22%
same,Population Mitotic Cells (%),[6],75%
same,Population Normal (%),[6],64% and 70%
same,Total Cell Count,[6],85 and 67
same,Population Apoptotic (%),[7],57%
same,Population Fragmented Nuclei (%),[7],29%
same,Population Healthy Nuclei (%),[7],40%
same,Population Hoechst High Intensity Objects (%),[7],19%
same,Population Membrane Permeable-Phenotype (%),[7],11%
same,Population Mitochondria Different-Phenotype (%),[7],53%
same,Population Mitotic Cells (%),[7],42%
same,Population Normal (%),[7],80%
same,Population Pyknosed Nuclei (%),[7],29%
same,Population Tubulin-Different-Phenotype (%),[7],86%
same,Total Cell Count,[7],158
same,Population Apoptotic (%),[8],92%
same,Population Fragmented Nuclei (%),[8],16%
same,Population Healthy Nuclei (%),[8],60%
same,Population Hoechst High Intensity Objects (%),[8],3%
same,Population Membrane Permeable-Phenotype (%),[8],67%
same,Population Mitochondria Different-Phenotype (%),[8],100%
same,Population Mitotic Cells (%),[8],7%
same,Population Normal (%),[8],96%
same,Population Pyknosed Nuclei (%),[8],23%
same,Population Tubulin-Different-Phenotype (%),[8],97%
same,Total Cell Count,[8],58
same,Population Apoptotic (%),[9],76%
same,Population Fragmented Nuclei (%),[9],33%
same,Population Healthy Nuclei (%),[9],47%
same,Population Hoechst High Intensity Objects (%),[9],22%
same,Population Membrane Permeable-Phenotype (%),[9],10%
same,Population Mitochondria Different-Phenotype (%),[9],60%
same,Population Mitotic Cells (%),[9],23%
same,Population Normal (%),[9],77%
same,Population Pyknosed Nuclei (%),[9],18%
same,Population Tubulin-Different-Phenotype (%),[9],83%
same,Total Cell Count,[9],148
same,Population Apoptotic (%),[10],62%
same,Population Fragmented Nuclei (%),[10],36%
same,Population Healthy Nuclei (%),[10],54%
same,Population Hoechst High Intensity Objects (%),[10],10%
same,Population Membrane Permeable-Phenotype (%),[10],0%
same,Population Mitochondria Different-Phenotype (%),[10],75%
same,Population Mitotic Cells (%),[10],37%
same,Population Normal (%),[10],89%
same,Population Pyknosed Nuclei (%),[10],9%
same,Population Tubulin-Different-Phenotype (%),[10],95%
same,Total Cell Count,[10],98

# Source: ChEMBL document CHEMBL4689842, “EUbOPEN Chemogenomics Library wave 1” (2021)
